Shown are actives, neighbours in structure and some others; about 1.4% of the full set was active somewhere.
CAL PDZ FP-1 – CAL PDZ (human) peptide binding inhibition; AID 602252; inhibition, % at 24.9 µM; purified CAL PDZ, TMR-peptide fluorescence polarization, 1 h; actives 0.92% (n = 300,000);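 active = mean inhibition of at least 30% with at least half of replicates also reaching 30%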;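 also: 0% = DMSO neutral control and 100% = excess unlabeled competitor peptide PRC23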
CAL PDZ FP-2 – human CAL PDZ-peptide interaction inhibition; purified CAL PDZ, TMR-peptide fluorescence polarization, 1 h; inhibition, % at 20 µM; actives 0.02% (n = 330,000);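 active = highest replicate inhibition of at least 40%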;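 also: plate controls were DMSO neutral control wells for no effect and unlabeled competitor peptide control wells for full effect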
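material = purified tagged CAL PDZ domain construct (CerCALP) | compound dosing = 20 µM, one dose | times = 1 h at RT | measured by = fluorescence polarization from S- and P-plane intensities, G-factor corrected | read-out = inhibition from polarization loss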
Dyrk1A ADPGlo – blocks rat Dyrk1A kinase activity | Q63470 | ADP-Glo luminescence, NFATc1 peptide | inhibition, % at 12.5 µM | actives 0.43% (n = 310,000); in the data active = inhibition above about 50%;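 also: plate controls were vehicle with enzyme for no effect and no enzyme for full effect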
PvdQ acylase – P. aeruginosa PvdQ acylase inhibition | purified PvdQ acylase, fluorescence plate reader | inhibition, % at 10 µM | actives 0.063% (n = 340,000) | AID 488965; in the data active = inhibition above about 30%, passing the limit was not always enough;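 also: 0% = vehicle neutral wells and 100% = reference inhibitor wells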
CDK5 p35 inh – CDK5/p35 (human) kinase inhibition; Q00535+Q15078; Recombinant CDK5/p35, ADP-Glo luminescence, 60 min; inhibition, % at 10 µM; actives 0.01% (n = 330,000);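 active = highest replicate inhibition of at least 50% and at least 75% of replicates reaching 50%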;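 also: plate controls were DMSO neutral control for no effect and GW8510 at 10 µM for full effect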
Target sequence (Q00535 whole entry, looked up): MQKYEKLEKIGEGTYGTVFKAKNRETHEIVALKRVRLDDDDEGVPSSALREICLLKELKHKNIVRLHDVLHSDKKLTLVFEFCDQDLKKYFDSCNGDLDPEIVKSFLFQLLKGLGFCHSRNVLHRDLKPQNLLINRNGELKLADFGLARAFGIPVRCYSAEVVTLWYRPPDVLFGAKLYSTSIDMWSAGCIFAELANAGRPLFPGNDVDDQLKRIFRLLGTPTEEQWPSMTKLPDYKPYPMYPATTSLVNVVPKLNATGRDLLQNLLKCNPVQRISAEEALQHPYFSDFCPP
Target sequence (Q15078 whole entry, looked up): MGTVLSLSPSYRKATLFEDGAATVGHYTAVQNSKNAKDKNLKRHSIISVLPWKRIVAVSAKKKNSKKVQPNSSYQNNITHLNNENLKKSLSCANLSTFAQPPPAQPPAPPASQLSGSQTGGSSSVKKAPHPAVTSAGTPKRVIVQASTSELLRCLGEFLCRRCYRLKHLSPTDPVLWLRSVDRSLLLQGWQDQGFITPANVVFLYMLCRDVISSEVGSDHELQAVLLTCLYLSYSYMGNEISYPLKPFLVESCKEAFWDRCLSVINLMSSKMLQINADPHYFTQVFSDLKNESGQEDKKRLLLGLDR
TbMetRS inhib – blocks T. brucei methionyl-tRNA synthetase activity; purified T. brucei MetRS, ATP depletion, Kinase-Glo luminescence; inhibition, % at 11.9 µM; actives 0.4% (n = 360,000); AID 624268;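 active = inhibition above a per-plate cutoff of the control wells' mean inhibition plus 3 SD, cut at about 5.5% in these data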;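 also: 0% = DMSO wells median and 100% = median of wells with control inhibitor compound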
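Assay system: T. brucei methionyl-tRNA synthetase, purified | Medium: HEPES buffer with MgCl2, KCl, DTT, spermine, BSA, pyrophosphatase | Compound: 11.9 µM single point | Incubation: 15 min enzyme-compound preincubation, 2 h reaction, 10 min detection, 25 °C | Measured by: Kinase-Glo luciferase luminescence reporting remaining unconsumed ATP | Measure: % inhibition normalized to control-well medians | Replication: Singlicate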
ADP-Glo artifact – interferes with ADP-Glo luciferase readout without Dyrk1A; shares compounds with Dyrk1A ADPGlo; ADP-Glo luciferase artifact assay, no Dyrk1A, luminescence; AC50, µM (titrated, usually from 12 µM), without a hit: at the highest dose activity change, negative = inhibition; 1,300 tested, under 10 active; AID 588348;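 active = fitted half-maximal dose AC50 no more than ten times the top valid tested dose, with luminescence dropping as dose rises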
* marks the source's active call; other numbers are inactive results; . = not tested or not shown; + = active, no number.

SMILES	CAL PDZ FP-1	CAL PDZ FP-2	Dyrk1A ADPGlo	PvdQ acylase	CDK5 p35 inh	TbMetRS inhib	others
COc1cccc(Cn2nnc(C(=O)NCCc3ccc(Cl)cc3)c2N)c1	.	0	56*	5	0	0	ADP-Glo artifact=9%
COc1ccccc1CN(C)C[C@@H]1OCc2cnnn2CCCC(=O)N([C@@H](C)CO)C[C@H]1C	.	.	.	.	.	-1
C(=N\NC1=Nc2cccc3cccc1c23)/c1ccccn1	7	1	53*	-11	1	0	ADP-Glo artifact=9%
C[C@H](CO)N1C[C@H](C)[C@@H](CN(C)S(=O)(=O)c2ccccc2)Oc2c(NS(=O)(=O)c3ccccc3)cccc2C1=O	1	0	-3	-3	0	0
CN1CCN(c2cccc3c2S(=O)(=O)N[C@@H](Cc2ccccc2)CO3)CC1	.	.	.	.	.	0
COCCCNc1c2c3c(cccc3[nH]c1=O)C(=O)c1ccccc1-2	.	8	65*	5	2	0	ADP-Glo artifact=15%
O=C(c1ccc(-n2cncn2)c([N+](=O)[O-])c1)N1CCN(S(=O)(=O)c2ccccc2F)CC1	-5	-2	4	-5	1	0
CCc1nc2ccc(C(=O)Nc3cccc(OCC(=O)N(C)C)c3)cn2c1N(C)Cc1cc2ccccc2s1	.	.	.	.	.	0
CCOc1ccc(NC(=O)CN(C)S(=O)(=O)c2cccs2)cc1	59*	-1	3	-5	0	-1
COC(=O)c1cc(NC(=O)Nc2cccc(Cl)c2)ccc1Cl	-7	-5	53*	1	0	0	ADP-Glo artifact=10%
COCCn1c(C)cc(C2=NNC(=Nc3ccc(OC)cc3)SC2)c1C	-6	0	4	-7	0	-1
CCNc1nc(N)nc(-c2cc(Cl)ccc2O)n1	-2	-4	67*	-5	35	0	ADP-Glo artifact=6%
Cc1cc(C(=O)NNC(=O)c2ccc(Cl)c(S(N)(=O)=O)c2)c(C)o1	64*	0	.	-13	0	0
CC1(Oc2cccnc2Cl)CCN(Cc2ccc(OC(F)(F)F)cc2)C1 (stereo unspecified)	.	.	.	.	.	0
Cc1ccc(-n2ncc(Br)c(Br)c2=O)cc1	-2	-4	0	-12	3	0
CCO/C(=C/c1sc2ccc(OC)cc2[n+]1CCCS(=O)(=O)[O-])CC	-1	-1	57*	-5	-5	0	ADP-Glo artifact=9%
CCOC(=O)C1CCCN(c2c(NCCN(C)Cc3ccccc3)c(=O)c2=O)C1 (stereo unspecified)	.	0	61*	-1	0	0	ADP-Glo artifact=6%
OC(c1cccc(Cl)c1)c1ncc(-c2ccccc2Cl)[nH]1 (stereo unspecified)	.	.	.	.	.	3
COc1ccc(/C=C(\NC(=O)c2ccco2)C(=O)NCCc2nc3ccccc3[nH]2)cc1	.	.	.	.	.	2
Cc1ccccc1OCC(=O)NCCc1nc2ccccc2[nH]1	-4	0	0	-9	1	2
C[C@@H](NC(=O)[C@@H]1CCCN1C(=O)[C@@H]1CCCN1C(=O)c1cccs1)c1ccccc1	.	.	.	.	.	0
COc1ccc2c(c1)CCc1cc(C(=O)O)sc1-2	-3	0	55*	-19	-3	0	ADP-Glo artifact=7%
CC(C)(C)c1ccc(C(=O)NCC(=O)N/N=C/c2cccs2)cc1	-8	1	-1	2	0	-1
CC1CCC(C(C)C)C2=C1C(C#N)(C#N)C(C#N)(C#N)C(c1ccccc1)N2 (stereo unspecified)	-1	0	54*	-15	0	-1	ADP-Glo artifact=7%
CSc1ccc(CN2CCC2(C)C(=O)Nc2ccc3c(c2)OCO3)cc1 (stereo unspecified)	.	.	.	.	.	0
SMILES	CAL PDZ FP-1	CAL PDZ FP-2	Dyrk1A ADPGlo	PvdQ acylase	CDK5 p35 inh	TbMetRS inhib	others
CCN1C=CC(=C2C(=O)c3ccccc3C2=O)C=C1	-5	-1	57*	3	7	-6	ADP-Glo artifact=3%
CCOC(=O)C1(Cc2ccccc2)CCCN(C(=O)c2cn[nH]c2)C1 (stereo unspecified)	-3	0	-1	-15	-2	0
COC(=O)CCCCCCCCCC[N+]1(C)CCCCC1	-2	-2	-4	-2	-3	-1
O=C(NCC1CCCO1)c1[nH]c(C(F)(F)F)nc1-c1ccccc1 (stereo unspecified)	.	.	.	.	.	0
Cc1nc(N)sc1-c1csc(Nc2ccccc2)n1	-6	.	52*	11	0	-1	ADP-Glo artifact=8%
S=c1sc2ccccc2n1CCc1ccncc1	-4	-1	62*	-7	0	0	ADP-Glo artifact=10%
c1ccc(CCC2CCCCN2Cc2cn[nH]c2-c2cc3ccccc3o2)nc1 (stereo unspecified)	101*	-1	-1	-21	-2	-1
Cc1ccc2nc(SCC(=O)Nc3cccc(S(N)(=O)=O)c3)[nH]c2c1	-5	.	7	-15	1	1
O=C(NCCOc1ccccc1)C1C(=O)Nc2ccccc2C(=O)N1C1CCCCC1 (stereo unspecified)	.	.	.	.	.	0
COc1ccc(OC)c(CC(=O)Nc2ccc3c(c2)c(=O)n(C)n3Cc2cccc(C(F)(F)F)c2)c1	.	.	.	.	.	0
Cc1cccc(CNc2ncnc3ccc(-c4ccc5c(c4)OCO5)cc23)c1	-1	0	51*	-13	1	1	ADP-Glo artifact=6%
CCCCC(=O)Nc1cc(Cl)ccc1C(=O)O	.	-1	57*	-11	-1	0	ADP-Glo artifact=7%
COc1cccc(C(NC(C)=O)c2nc(-c3csc4ccccc34)cs2)c1 (stereo unspecified)	.	.	.	.	.	0
C=CCNC(=S)Nc1ccc2cn[nH]c2c1	0	-1	70*	1	11	-1	ADP-Glo artifact=7%
COCC(=O)Oc1cc(-c2ccc(C)cc2C)c(OC(=O)COC)c(-c2ccc(C)cc2C)c1	.	.	.	.	.	0
CCOC(=O)CSC1=NC(=O)/C(=C\c2ccc(OC(C)=O)cc2)S1	.	-2	86*	-12	-1	1	ADP-Glo artifact=9%
O=C(OCc1ccccc1)c1c(-c2ccccc2)oc2c1C(OCCO)CCC2 (stereo unspecified)	.	.	.	.	.	0
c1csc(CNc2ncnc3ccc(-c4ccoc4)cc23)c1	-4	-5	74*	0	9	0	ADP-Glo artifact=10%
COc1ccc(C(=O)N2CCN(c3c(C)cccc3C)CC2)cc1OC	.	1	59*	8	-1	-1	ADP-Glo artifact=9%
O=C(COc1ccc(-n2cnnn2)cc1)NC1CCCCC1	1	-1	5	-12	0	0
OC(c1cc(C(F)(F)F)nc2c(Cl)cc(Cl)cc12)C1CCCCN1 (stereo unspecified)	-3	-1	55*	3	4	-1	ADP-Glo artifact=7%
COC(=O)c1oc2ccc(OC)cc2c1N	0	0	70*	-6	1	-1	ADP-Glo artifact=11%

High-throughput results as filed in PubChem.
